Compound activity from PubChem BioAssay.
An excerpt weighted towards active compounds, which were near 4.7% of everything screened.
MrgX1 agonist: activates human MrgX1 receptor signaling; AID 588627; actives 0.44% (n = 310,000); MrgX1-HEK293 cells, Fluo-4 calcium fluorescence, agonist mode; hits give high values; Q96LB2; B-score at 10 µM;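 active = calcium response B-score plate-corrected fluorescence ratio at least 3 library SD, with starting fluorescence B-score inside 5 SD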
Target sequence (Q96LB2 whole entry, looked up): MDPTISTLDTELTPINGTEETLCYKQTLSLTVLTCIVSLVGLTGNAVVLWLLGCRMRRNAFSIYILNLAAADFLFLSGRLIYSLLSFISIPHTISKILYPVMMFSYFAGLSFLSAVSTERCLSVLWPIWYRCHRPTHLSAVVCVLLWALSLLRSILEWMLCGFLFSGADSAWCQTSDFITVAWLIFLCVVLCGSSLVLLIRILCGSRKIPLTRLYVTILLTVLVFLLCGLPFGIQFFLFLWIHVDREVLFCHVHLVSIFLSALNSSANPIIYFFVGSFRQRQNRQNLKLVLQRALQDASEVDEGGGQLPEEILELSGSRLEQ
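Assay system: stable human MrgX1 HEK293 cell line. Quantity: 15,000 cells per well. Schedule: cells plated overnight, dye loaded 0.5 h 37 °C, 0.5 h room temperature. Detection: Fluo-4 NW calcium-flux fluorescence, kinetic read. Read-out basis: peak-minus-minimum fluorescence over baseline, converted to B scores. Control set: positive and negative control wells on each plate.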
RGS4 pot: potentiators or activators of RGS4. HEK293 M3R/inducible RGS4, carbachol calcium flux Fluo4; hits give low values. B-score at 10 µM. actives 0.92% (n = 310,000);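 active = B-score of the integrated calcium signal more than 4 SD below the library mean, with starting fluorescence not abnormally high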;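 note: negative B-score means reduced calcium response which marks RGS4 activation or potentiation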
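Assay system: Inducible-RGS4 HEK293 cells carrying M3 receptor | Schedule: Compound preincubation 20 min at room temperature before agonist | Signal: Kinetic calcium fluorescence imaging with Fluo4-AM dye, 2 µM | Read-out basis: B score from integrated fluorescence ratio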
RGS4 block: inhibitors of human RGS4; P49798; HEK293 M3R/RGS4 inducible, Fluo-4 calcium flux; hits give high values; triggered by carbachol at its EC20; B-score at 10 µM; actives 0.45% (n = 310,000); AID 463165;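 active = B-score, a plate-corrected calcium signal, over three deviations above library mean, with baseline fluorescence within five deviations of library mean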;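 note: RGS4 expression induced by doxycycline in cells with stable M3 receptor; B-score is computed from the integrated fluorescence ratio over baseline after carbachol; higher B-score means a larger calcium signal and so more RGS4 inhibition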
Target sequence (P49798 whole entry, looked up): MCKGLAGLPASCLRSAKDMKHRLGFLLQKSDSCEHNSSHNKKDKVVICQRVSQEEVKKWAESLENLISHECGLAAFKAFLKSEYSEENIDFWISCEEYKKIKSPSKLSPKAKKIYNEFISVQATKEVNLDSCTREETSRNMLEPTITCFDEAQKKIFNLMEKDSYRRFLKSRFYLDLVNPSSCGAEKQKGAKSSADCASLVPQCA
MrgX1 antagonist: blocks BAM8-22 activation of human MrgX1 receptor; Q96LB2; MRGX1-HEK293 calcium flux, Fluo-4, BAM8-22 antagonism; hits give low values; B-score at 10 µM; actives 1.3% (n = 310,000); AID 588676;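 active = calcium-response B-score plate-corrected more than 3 library SD below zero, starting fluorescence within 5 deviations, no agonist response on first addition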;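 note: peak minus trough fluorescence over baseline after final BAM8-22 challenge near maximal dose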
KCC2 mod: modulators of human KCC2 chloride dependent transport; B-score of Tl+ flux slope (higher = more flux/activation; lower = inhibition) at 10 µM; Q9H2X9; actives 2.2% (n = 190,000); KCC2 cells, thallium flux FluoZin-2 fluorescence;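 active = thallium flux slope and its plate-corrected score both differing from the plate sample mean at a set confidence after two filtering rounds, in either direction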;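 note: slope of fluorescence scaled to starting intensity during 10 to 20 s after thallium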
MrgX1 allo act: allosterically activates human MrgX1 receptor signaling | AID 588675 | MrgX1-HEK293, Fluo-4 calcium flux, FDSS; hits give high values | actives 0.63% (n = 310,000) | B-score at 10 µM | Q96LB2;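 active = plate-corrected calcium response at least 3 library SD above typical, normal starting fluorescence, not activating the receptor alone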;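 note: compound read alongside a low EC10 to EC30 dose of BAM8-22 agonist; peak minus trough fluorescence over baseline measured at the second addition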
KCC2 secondary: KCC2 (human) modulation, secondary assay. shares compounds with KCC2 mod. HEK293-KCC2, thallium flux, FluoZin2 fluorescence; hits give high values. normalised thallium flux (F/F0 slope) at 10 µM. actives 15% (n = 3,700);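 active = thallium flux slope above the same plate's solvent-only control mean plus 3 SD; inconclusive = the two replicate wells disagree; inactive = no significant difference from solvent-only control wells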
KCC2 bumet counter: thallium flux persisting under bumetanide in KCC2 cells, counter-screen secondary assay | shares compounds with KCC2 mod | HEK293-KCC2 + bumetanide/ouabain, thallium flux FluoZin2; hits give high values | normalized thallium flux at 10 µM | actives 49% (n = 3,700);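 active = thallium entry rate above the same plate's blocked-transporter control wells by more than 3 SD; inconclusive = the two repeat wells disagree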;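 note: raw slope of fluorescence over initial fluorescence between 10 and 20 s after thallium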
KCC2 secondary2: confirmation of human KCC2 transport modulators; shares compounds with KCC2 mod; HEK293-KCC2, thallium flux FluoZin2 fluorescence; actives lie on both sides; F/F0 rise rate, 10–20 s post-thallium; normalized thallium flux at 10 µM; actives 23% (n = 3,700);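 active = thallium flux slope more than 3 SD above or below the plate's solvent-only control mean, mostly below; inconclusive = the two repeat wells disagreed; inactive = no significant shift from solvent-only controls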;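 note: raw slope with 0.1% DMSO as baseline and bumetanide as block control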
HEK293 Tl flux: parental HEK flux effect, counter-screen; shares compounds with KCC2 mod; AID 1716; HEK293 parental cells, thallium flux FluoZin2, ouabain; baseline-ratio fluorescence slope, 10–20 s after thallium; actives 46% (n = 3,700); thallium flux rate (normalised fluorescence) at 10 µM;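 active = thallium flux rate significantly above the same plate's solvent-only control wells, beyond their mean plus 3 SD; inconclusive = the two replicate wells gave conflicting results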
KCC2 ouabain: modulates human KCC2 on retest with ouabain. shares compounds with KCC2 mod. HEK293-KCC2, thallium flux FluoZin2 fluorescence; bidirectional: low = inhibitor, high = activator. raw Tl+ flux slope (below DMSO = inhibition, above = activation) at 10 µM. actives 48% (n = 3,700). AID 1717;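 active = thallium flux slope beyond 3 SD from same-plate DMSO control mean in most replicates, usually higher, sometimes lower; inconclusive = repeat tests gave conflicting results; inactive = no significant difference from controls in most replicates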;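 note: slope of initial-normalized fluorescence between seconds 10 and 20 after thallium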
HEK counter2: counter-screen for KCC2 modulators: effect in parental HEK293 cells. AID 1718. shares compounds with KCC2 mod. thallium flux FluoZin-2 fluorescence slope. thallium flux slope at 10 µM. actives 33% (n = 3,700);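 active = thallium flux slope above the same plate's solvent-control mean plus 3 SD in both duplicate wells; inconclusive = duplicate wells that disagreed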;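 note: run without ouabain in cells lacking the KCC2 cotransporter; slope of fluorescence scaled to its starting value between 10 and 20 s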
Active calls of the source: *.

`CCCNC(=O)c1onc(CSc2ccc(F)cc2)c1C(=O)NCCOC` gave MrgX1 agonist inactive, RGS4 pot inactive, RGS4 block inactive, MrgX1 antagonist inactive and MrgX1 allo act inactive.
For C=C(C)COc1ccc(-c2ncnc(C(F)(F)F)c2-c2ccccc2)c(O)c1 the results were MrgX1 agonist inactive, RGS4 pot inactive, RGS4 block inactive, MrgX1 antagonist inactive and MrgX1 allo act inactive.
Screening CC1CCCN(CC(=O)N2c3ccccc3Sc3ccccc32)C1 (configuration not stated) returned MrgX1 agonist inactive, RGS4 pot inactive, RGS4 block inactive, MrgX1 antagonist inactive, KCC2 mod 0.41 and MrgX1 allo act inactive.
`Cc1ccc(S(=O)(=O)N2CCCCC2)cc1NC(=O)C1CC(=O)N(c2ccc3c(c2)OCCO3)C1` (configuration not stated) gave MrgX1 agonist inactive, RGS4 pot inactive, RGS4 block inactive, MrgX1 antagonist inactive and MrgX1 allo act inactive.
CCOC(=O)CC(=O)CSc1nc(CC)c(C)cc1C#N was read as MrgX1 agonist inactive, RGS4 pot inactive, RGS4 block inactive, MrgX1 antagonist inactive, KCC2 mod -0.05 and MrgX1 allo act inactive.
`Cc1nc(-c2nc(-c3c(C(=O)NNC(=O)c4ccc(Cl)cc4)noc3C)cs2)cs1` gave MrgX1 agonist inactive, RGS4 pot inactive, RGS4 block inactive, MrgX1 antagonist inactive, KCC2 mod 103*, MrgX1 allo act inactive, KCC2 secondary 0.043*, KCC2 bumet counter 0.15*, KCC2 secondary2 0.042, HEK293 Tl flux inconclusive, KCC2 ouabain 0.092* and HEK counter2 0.021*.
CCCC(c1nnnn1CC1CCCO1)N1CCN(c2nc3ccccc3s2)CC1 (configuration not stated) was read as MrgX1 agonist inactive, RGS4 pot inactive, RGS4 block inactive, MrgX1 antagonist inactive, KCC2 mod -3.8*, MrgX1 allo act inactive, KCC2 secondary 0.0063, KCC2 bumet counter 0.004, KCC2 secondary2 0.027, HEK293 Tl flux 0.0068, KCC2 ouabain 0.013* and HEK counter2 0.0089.
For CCCc1cc(C(=O)Nc2sc3c(c2C#N)CCC3)no1 the results were MrgX1 agonist inactive, RGS4 pot inactive, RGS4 block inactive, MrgX1 antagonist inactive, KCC2 mod 6.2*, MrgX1 allo act inactive, KCC2 secondary 0.0078, KCC2 bumet counter 0.024*, KCC2 secondary2 0.029, HEK293 Tl flux 0.018*, KCC2 ouabain inconclusive and HEK counter2 0.016*.
COc1ccc(-n2cnnc2SCC(=O)Nc2cc(S(=O)(=O)N3CCCCC3)ccc2C)cc1 was read as MrgX1 agonist inactive, RGS4 pot inactive, RGS4 block inactive, MrgX1 antagonist inactive, KCC2 mod -4.4*, MrgX1 allo act inactive, KCC2 secondary 0.009, KCC2 bumet counter 0.0057, KCC2 secondary2 0.026*, HEK293 Tl flux 0.0043, KCC2 ouabain 0.014* and HEK counter2 0.011.
`CSCCC(NS(=O)(=O)c1ccc(C)cc1)C(=O)N1CCN(C(C)=O)CC1` (configuration not stated) gave MrgX1 agonist inactive, RGS4 pot inactive, RGS4 block inactive, MrgX1 antagonist inactive and MrgX1 allo act inactive.
`CCOc1ccccc1NC(=O)c1nnn(CC(=O)Nc2cc(C)cc(C)c2)c1N` gave MrgX1 agonist inactive, RGS4 pot inactive, RGS4 block inactive, MrgX1 antagonist inactive and MrgX1 allo act inactive.
`Cc1cc(=S)[nH]c2ccccc12` gave MrgX1 agonist inactive, RGS4 pot inactive, RGS4 block inactive, MrgX1 antagonist inactive, KCC2 mod 5.8*, MrgX1 allo act inactive, KCC2 secondary 0.0084, KCC2 bumet counter 0.015*, KCC2 secondary2 0.029, HEK293 Tl flux 0.015*, KCC2 ouabain inconclusive and HEK counter2 0.015*.
S=C(N/N=C/c1cccs1)NC1CC2CCC1C2 (configuration not stated) was read as MrgX1 agonist inactive, RGS4 pot inactive, RGS4 block inactive, MrgX1 antagonist inactive, KCC2 mod 19*, MrgX1 allo act inactive, KCC2 secondary 0.017*, KCC2 bumet counter 0.066*, KCC2 secondary2 0.038, HEK293 Tl flux 0.027*, KCC2 ouabain inconclusive and HEK counter2 0.016*.
Screening COc1ccc(S(=O)(=O)NCCSCc2ccco2)cc1Cl returned MrgX1 agonist inactive, RGS4 pot inactive, RGS4 block inactive, MrgX1 antagonist inactive, KCC2 mod 6.4*, MrgX1 allo act inactive, KCC2 secondary 0.006, KCC2 bumet counter 0.0045, KCC2 secondary2 0.03, HEK293 Tl flux 0.0071, KCC2 ouabain 0.017 and HEK counter2 0.011.
C=CCn1cnc2scc(-c3ccc(CC)cc3)c2c1=O was read as MrgX1 agonist inactive, RGS4 pot inactive, RGS4 block inactive, MrgX1 antagonist inactive, KCC2 mod -4.1*, MrgX1 allo act inactive, KCC2 secondary 0.0054, KCC2 bumet counter 0.004, KCC2 secondary2 0.028, HEK293 Tl flux 0.0065, KCC2 ouabain 0.018 and HEK counter2 0.01.
`COc1ccc(S(=O)(=O)NCCN2CCOCC2)c2ccccc12` gave MrgX1 agonist inactive, RGS4 pot inactive, RGS4 block inactive, MrgX1 antagonist inactive, MrgX1 allo act inactive, KCC2 secondary 0.0095, KCC2 bumet counter 0.0064, KCC2 secondary2 0.031, HEK293 Tl flux 0.007, KCC2 ouabain 0.023 and HEK counter2 0.0097.
